Assay results published in ChEMBL document CHEMBL4334439, “Discovery, Optimization, and Target Identification of Novel Potent Broad-Spectrum Antiviral Inhibitors” (J Med Chem, 2019).

Assays:
Hepatitis C virus [1] = experiment: Antiviral activity against EGFP-fused HCV JFH-1 harboring K78E/E2-G451R/NS3-M260K/NS5A-T462I mutant infected in human Huh7.5.1 cells assessed as reduction in viral RNA level after 2 days by qRT-PCR analysis; type: functional, organism-based, Hepacivirus hominis; conditions: JFH-1, Huh-7.5.1, 48 h
How it was run: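 Huh7.5.1 cells at 1×10^4/well, grown overnight at 37 °C. HCVcc was mixed with serially diluted compound (top 30 or 6 μM), given alone or with the named drug, and added to the cells. Viral RNA was read by qRT-PCR after 2 days. EC50 is the concentration giving 50% RNA reduction.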

[2] = Cytotoxicity against human Huh7.5.1 cells assessed as decrease in cell viability after 48 hrs by WST1 assay; type: cell-based
How it was run: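 Cells seeded at 1 × 10^4 per well and cultured overnight at 37 °C, then incubated 48 h with serially diluted compounds. Viability read with WST-1 reagent as absorbance at OD450/OD630.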

Hepatitis C virus [3] = experiment: Antiviral activity against GFP-fused HCV JFH-1 harboring K78E/E2-G451R/NS3-M260K/NS5A-T462I mutant infected in human Huh7.5.1 cells assessed as reduction in viral infection at 10 uM preincubated for 2 hrs followed by viral infection and measured after 48 hrs by epifluorescence microscopic analysis relative to control; type: functional, Hepacivirus hominis; design: scale not given: the % may be the effect or the level left
How it was run: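 Primary screen at 10 μM. Huh7.5.1 cells were pretreated 2 h, then infected with GFP-HCV (MOI 1). GFP intensity was checked by fluorescence microscopy at 48 h. Hits needed over 50% fluorescence decay before dose-response retesting.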

[4] = Selectivity index, ratio of CC50 for human Huh7.5.1 cells to EC50 for EGFP-fused HCV JFH-1 harboring K78E/E2-G451R/NS3-M260K/NS5A-T462I mutant infected in human Huh7.5.1 cells; type: toxicity, cell-based; conditions: read-out: Ratio CC50/EC50
[5] = Inhibition of C-terminal 6-His tagged recombinant human DHODH N-terminal domain delta29 mutant expressed in Escherichia coli BL21(DE3) using dihydroorotate as substrate measured every 30 secs for 6 mins by DCIP dye based assay
How it was run: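 Enzyme purified by HisTrap then size exclusion. Reaction started with 500 μM dihydroorotate. DCIP decrease read at 600 nm. Inhibition = (1 − Vi/V0) × 100. IC50 from 8–9 concentrations in triplicate by sigmoidal fit.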

Hepatitis C virus [6] = experiment: Antiviral activity against HCV JFH-1 harboring K78E/E2-G451R/NS3-M260K/NS5A-T462I mutant infected in human Huh7.5.1 cells after 2 days by renilla luciferase reporter gene assay; type: functional, organism-based, Hepacivirus hominis; conditions: JFH-1, Huh-7.5.1, 48 h
How it was run: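 Renilla luciferase reporter HCVcc (hRluc inserted in NS5A, aa 399/400) came from electroporated Huh7.5.1 supernatant. Virus plus serially diluted compound (top 30 or 6 μM) was added to Huh7.5.1 cells (1×10^4/well) and luminescence read. EC50 is 50% luminescence reduction.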

| SMILES | EC50 (Hepatitis C virus [1]) | CC50 at 48 h [2] | Activity (Hepatitis C virus [3]) | selectivity ratio [4] | IC50 [5] | EC50 (Hepatitis C virus [6]) |
| --- | --- | --- | --- | --- | --- | --- |
| CN=S(=O)(c1ccc(Cc2ccc(-c3[nH]c4cccc(F)c4c(=O)c3C)cc2)cc1)C(F)(F)F (centres undefined) | 5390 nM | > 10000 nM | >50% | > 2 | – | – |
| C#CCCC1(CCN(CC)c2ccc(Oc3ccc(-c4[nH]c5cccc(F)c5c(=O)c4C)cc3F)cc2)N=N1 | 8 nM | – | >50% | – | 250 nM | – |
| Cc1c(-c2ccc(Cc3ccc(S(=O)(=O)C(F)(F)F)cc3)cc2)[nH]c2cccc(F)c2c1=O | 1760 nM | > 2500 nM | >50% | > 2 | – | – |
| Cc1c(-c2ccc(Cc3ccc(Cl)cc3)cc2)[nH]c2cccc(F)c2c1=O | 4400 nM | > 10000 nM | >50% | > 2 | – | – |
| Cc1c(-c2ccc(Oc3ccc(N4CCNCC4)cc3)c(F)c2)[nH]c2cccc(F)c2c1=O | 2570 nM | > 10000 nM | >50% | > 4 | – | – |
| Cc1c(-c2ccc(Cc3ccc(C(C)(O)C(F)(F)F)cc3)cc2)[nH]c2cccc(F)c2c1=O (centres undefined) | 110 nM | > 2500 nM | >50% | > 23 | – | – |
| Cc1c(-c2ccc(OCCN3CCCCC3)cc2)[nH]c2cccc(F)c2c1=O | 16600 nM | > 100000 nM | >50% | > 6 | – | – |
| Cc1c(-c2ccc(Cc3ccc(N4CCCCC4)cc3)cc2)[nH]c2cccc(F)c2c1=O | 1920 nM | > 10000 nM | >50% | > 5 | – | – |
| Cc1c(-c2ccc(Cc3ccc(S(F)(F)(F)(F)F)cc3)cc2)[nH]c2cccc(F)c2c1=O | 730 nM | > 5000 nM | >50% | > 7 | – | – |
| Cc1c(-c2ccc(CNC(=O)c3ccc(SC(F)(F)F)cc3)cc2)[nH]c2cccc(F)c2c1=O | 11000 nM | > 50000 nM | >50% | > 5 | – | – |
| CCNc1ccc(Oc2ccc(-c3[nH]c4cccc(F)c4c(=O)c3C)cc2F)cc1 | 170 nM | > 10000 nM | >50% | > 58 | – | – |
| Cc1c(-c2ccc(Cc3ccc(C(O)C(F)(F)F)cc3)cc2)[nH]c2cccc(F)c2c1=O (centres undefined) | 3490 nM | > 10000 nM | >50% | > 3 | – | – |
| Cc1c(-c2ccc(Oc3ccc(N(C)C)cc3)c(F)c2)[nH]c2cccc(F)c2c1=O | 1050 nM | > 10000 nM | >50% | > 10 | – | – |
| Cc1c(-c2ccc(OCCCN3CCOCC3)cc2)[nH]c2cccc(F)c2c1=O | 28100 nM | > 100000 nM | >50% | > 4 | – | – |
| CCN(C)c1ccc(Oc2ccc(-c3[nH]c4cccc(F)c4c(=O)c3C)cc2F)cc1 | 240 nM | > 10000 nM | >50% | > 42 | – | – |
| Cc1c(-c2ccc(Cc3ccc(OC(F)F)cc3)cc2)[nH]c2cccc(F)c2c1=O | 1010 nM | > 5000 nM | >50% | > 5 | – | – |
| Cc1c(-c2ccc(Cc3ccc(SC(F)(F)F)cc3)cc2)[nH]c2ccc(F)cc2c1=O | 2480 nM | > 10000 nM | >50% | > 4 | – | – |
| COc1ccc(Cc2ccc(-c3[nH]c4cccc(F)c4c(=O)c3C)cc2)cc1 | 2170 nM | > 10000 nM | >50% | > 5 | – | – |

| SMILES | EC50 (Hepatitis C virus [1]) | CC50 at 48 h [2] | Activity (Hepatitis C virus [3]) | selectivity ratio [4] | IC50 [5] | EC50 (Hepatitis C virus [6]) |
| --- | --- | --- | --- | --- | --- | --- |
| Cc1c(-c2ccc(Oc3ccc(N4CCCC4)cc3)c(F)c2)[nH]c2cccc(F)c2c1=O | 35 nM | > 10000 nM | >50% | > 285 | – | – |
| Cc1c(-c2ccc(Cc3ccc(OCC(F)(F)F)cc3)cc2)[nH]c2cccc(F)c2c1=O | 840 nM | > 5000 nM | >50% | > 6 | – | – |
| Cc1c(-c2ccc(Oc3ccc(N4CCCCC4)cc3)c(F)c2)[nH]c2cccc(F)c2c1=O | 100 nM | > 10000 nM | >50% | > 100 | – | – |
| Cc1c(-c2ccc(Cc3ccc(SC(F)(F)F)cc3)cc2)[nH]c2cc(F)ccc2c1=O | 970 nM | > 5000 nM | >50% | > 5 | – | – |
| Cc1c(-c2ccc(Cc3ccc(OC(F)(F)F)cc3)cc2)[nH]c2cccc(F)c2c1=O | 360 to 1560 nM | > 10000 nM | >50% | > 6 | – | – |
| Cc1c(-c2ccc(Oc3ccc(SC(F)(F)F)cc3)c(F)c2)[nH]c2cccc(F)c2c1=O | 360 nM | > 10000 nM | >50% | > 27 | – | – |
| Cc1c(-c2ccc(-c3ccc(SC(F)(F)F)cc3)cc2)[nH]c2cccc(F)c2c1=O | 2330 nM | > 10000 nM | >50% | > 4 | – | – |
| CCN(CC)CCOc1ccc(-c2[nH]c3cccc(F)c3c(=O)c2C)cc1 | 25600 nM | > 100000 nM | >50% | > 4 | – | – |
| Cc1c(-c2ccc(Cc3ccc(SC(F)(F)F)cc3)cc2)[nH]c2c(F)cccc2c1=O | 1850 nM | > 5000 nM | >50% | > 3 | – | – |
| Cc1c(-c2ccc(COc3ccc(SC(F)(F)F)cc3)cc2)[nH]c2cccc(F)c2c1=O | 1590 nM | > 10000 nM | >50% | > 6 | – | – |
| Cc1c(-c2ccc(Cc3ccc(SC(F)(F)F)cc3)cc2)[nH]c2cccc(F)c2c1=O | 360 to 1560 nM | > 10000 nM | >50% | > 27 | – | – |
| Cc1c(-c2ccc(Cc3ccc(N4CCOCC4)cc3)cc2)[nH]c2cccc(F)c2c1=O | 3650 nM | > 10000 nM | >50% | > 3 | – | – |
| Cc1c(-c2ccc(Cc3ccc([S+]([O-])C(F)(F)F)cc3)cc2)[nH]c2cccc(F)c2c1=O (centres undefined) | 760 nM | > 5000 nM | >50% | > 7 | – | – |
| C#CCCC1(CCN(CC)c2ccc(Oc3ccc(-c4nc5cccc(F)c5c(OC)c4C)cc3F)cc2)N=N1 | > 5000 nM | – | >50% | – | 1030 nM | – |
| Cc1c(-c2ccc(Cc3ccc(S(=N)(=O)C(F)(F)F)cc3)cc2)[nH]c2cccc(F)c2c1=O (centres undefined) | 1420 nM | > 10000 nM | >50% | > 7 | – | – |
| Cc1c(-c2ccc(Cc3ccc(C(C)(C)C)cc3)cc2)[nH]c2cccc(F)c2c1=O | 290 nM | > 5000 nM | >50% | > 17 | – | – |
| CC(C)OC(=O)[C@H](C)N[P@](=O)(OC[C@H]1O[C@@H](n2ccc(=O)[nH]c2=O)[C@](C)(F)[C@@H]1O)Oc1ccccc1 [SOFOSBUVIR] | – | – | – | – | – | 170 nM |
| CCCN(CC)c1ccc(Oc2ccc(-c3[nH]c4cccc(F)c4c(=O)c3C)cc2F)cc1 | 66 nM | > 10000 nM | >50% | > 151 | – | – |
